Holding throughout (format): functional, cell-based
The subject of one test is HL-60. As to the kind of experiment: Cytotoxicity against human HL60 cells after 72 hrs by MTT assay. Particulars: HL-60, 72 h. In short, it runs like this:
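HL-60 leukaemia cells in exponential growth, resuspended at 1 × 10^5 cells/mL in RPMI 1640 with 10% FBS, penicillin G and streptomycin. Drug exposure for 72 h, then viability by MTT. Growth at each concentration expressed as % of untreated controls. IC50 (50% growth inhibition) by linear regression. Mean ± SEM of three independent experiments. Doxorubicin hydrochloride as reference.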

The subject of the next test is HT-1080. As to the kind of experiment: Cytotoxicity against human HT1080 cells after 72 hrs by MTT assay. The note with it: HT-1080, 72 h. In short, it runs like this:
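HT1080 cells grown in DMEM with 10% FBS, penicillin G and streptomycin. Exponentially growing cultures seeded at 5 × 10^4 cells/mL and left to adhere 18 h before drug addition. MTT viability read after 72 h. Growth as % of untreated controls, IC50 by linear regression. Mean ± SEM of three independent experiments. Doxorubicin hydrochloride as reference.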

Test [1] relates to LoVo. As to the kind of experiment: Cytotoxicity against human LoVo cells after 72 hrs by MTT assay. In short, it runs like this:
(§1)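 Parental LoVo and the mdr-expressing (P-glycoprotein) LoVo/Doxo intestinal adenocarcinoma lines cultured in Ham's F12. Exponentially growing cells seeded at 5 × 10^4 cells/mL and allowed 18 h adherence before drug. MTT viability at 72 h. Growth as % of untreated controls, IC50 by linear regression. Mean ± SEM, three independent experiments. Doxorubicin hydrochloride as reference.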
A general note: Formazan colour is commonly taken as a measure of viable cells.

For test [2], the system named is LoVo. As to the kind of experiment: Cytotoxicity against human doxorubicin-resistant LoVo cells after 72 hrs by MTT assay. The method, boiled down:
as §1

Each structure is given as a SMILES string. Counter-ions that a name gives are not always drawn.

What is called IC50 is the point on the concentration scale where inhibition reaches its midpoint. As for `O=C(O)/C(=C/c1ccc(O)cc1)[C@@H](C(=O)O)C(=O)c1ccc(O)cc1`, the half-maximal inhibitory concentration (IC50) was 11.5 µM with HL-60, 30.6 µM with HT-1080, 16.4 µM in the test with LoVo [1] and 19.6 µM with LoVo [2].

Take `O=C1O[C@@H](c2ccc(O)cc2)[C@H](C(=O)O)/C1=C\c1ccc(O)cc1` (relative stereo): the IC50 in the test on HL-60 is 11.3 µM; in the test on HT-1080 it was 36 µM; with LoVo [1], 13.9 µM; in the test with LoVo [2], greater than 40 µM.

Turning to `COc1cccc2c1C(=O)c1c(O)c3c(c(O)c1C2=O)C[C@@](O)(C(=O)CO)C[C@@H]3O[C@H]1C[C@H](N)[C@H](O)[C@H](C)O1` [DOXORUBICIN HYDROCHLORIDE], the IC50 was 0.01 µM in the test on HL-60, 0.012 µM with HT-1080, 0.2 µM with LoVo [1] and 13.2 µM with LoVo [2].

With `C=C[C@@H](O)C#CC#C[C@@H](O)/C=C\CCCCCCC` [FALCARINDIOL], the IC50 with HL-60 was 8.9 µM; in the test on HT-1080, 13 µM; with LoVo [1], 4.3 µM; with LoVo [2], greater than 40 µM.

For the molecule `COC(=O)/C=C/c1ccc(O)c(O)c1` [METHYLCAFFEATE], the half-inhibitory concentration (IC50) in the test on HL-60 was 7.5 µM; in the test on HT-1080, 11.1 µM; in the test on LoVo [1], 5.8 µM; with LoVo [2], greater than 40 µM.

On to `COc1cc2ccc(=O)oc2cc1O` [SCOPOLETIN], for which the IC50 with HL-60 worked out at 9.5 µM; in the test with HT-1080, 12.5 µM; with LoVo [1], 7.3 µM; in the test with LoVo [2], 18.5 µM.

The values above are taken from ChEMBL document CHEMBL1148905, “Cytotoxic constituents of roots of Chaerophyllum hirsutum” (J Nat Prod, 2004).
